Assay outcomes (PubChem)
In the library only some 2.5% were active in any assay of this set; here they are far more common.
GASC-1 inh: human JMJD2C demethylase inhibition. GST-JMJD2C(1-420) H3K9me3 demethylation, DELFIA europium. inhibition, % at 2.35 µM. Q9H3R0. 0.069% of 330,000 active;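 active = more than half of a compound's replicate wells show inhibition beyond 50%, single wells judged on their own value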;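 note: signal counts dimethyl H3K9 product captured on neutravidin plate; 0% = median of DMSO wells and 100% = 0.3 times that DMSO median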
NR2E3 ag-1: NR2E3 (human) agonism; Q9Y5X4; GST-NR2E3/biotin-RetCOR TR-FRET, 1536-well; inhibition of corepressor binding, % at 4.78 µM; 0.12% of 320,000 active;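 active = percent inhibition above the cutoff of mean plus 3 SD of all tested compounds, set per screening campaign, cut at about 20% in these data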;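 note: 0% = DMSO wells and 100% = biotin wells as full block of FRET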
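Material: NR2E3–RetCOR corepressor complex / Incubation: Compound–protein incubation for 5 h at 4 °C / Dosing: compound at 4.8 µM, single dose / Detection: time-resolved FRET / Benchmarks: high control biotin, low control 0.6% DMSO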
ADAM10 inh: inhibitors of human ADAM10 | O14672 | recombinant ADAM10, EDANS/DABCYL FRET peptide cleavage, 3 h | inhibition, % at 7 µM | 0.62% of 370,000 active;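 active = inhibition above a per-campaign cutoff equal to the mean of compounds falling between control-based bounds plus 3 SD, cut at about 20% in these data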;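 note: 0% = DMSO wells while the 100% control is not disclosed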
KLK7 zymogen act: activates the human kallikrein-7 zymogen; activation, % at 7 µM; 0.9% of 370,000 active; AID 652039; P49862; purified proKLK7, EDANS-DABCYL substrate fluorescence; 100% is mature enzyme control, 0% vehicle;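 active = activation above the mean of all tested compounds plus 3 SD, computed per campaign excluding outliers beyond control limits, cut at about 13% in these data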
ADAM17 inh: ADAM17 inhibition, QFRET primary screen | P78536 | recombinant ADAM17, EDANS/DABCYL FRET peptide cleavage | inhibition, % at 6.95 µM | 0.83% of 370,000 active | AID 720648;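 active = inhibition above the mean of compounds lying between control limits plus 3 SD, set per campaign, cut at about 8.5% in these data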;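 note: 0% = DMSO-only wells as the low control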
Target sequence (P78536 215-824 limits assumed): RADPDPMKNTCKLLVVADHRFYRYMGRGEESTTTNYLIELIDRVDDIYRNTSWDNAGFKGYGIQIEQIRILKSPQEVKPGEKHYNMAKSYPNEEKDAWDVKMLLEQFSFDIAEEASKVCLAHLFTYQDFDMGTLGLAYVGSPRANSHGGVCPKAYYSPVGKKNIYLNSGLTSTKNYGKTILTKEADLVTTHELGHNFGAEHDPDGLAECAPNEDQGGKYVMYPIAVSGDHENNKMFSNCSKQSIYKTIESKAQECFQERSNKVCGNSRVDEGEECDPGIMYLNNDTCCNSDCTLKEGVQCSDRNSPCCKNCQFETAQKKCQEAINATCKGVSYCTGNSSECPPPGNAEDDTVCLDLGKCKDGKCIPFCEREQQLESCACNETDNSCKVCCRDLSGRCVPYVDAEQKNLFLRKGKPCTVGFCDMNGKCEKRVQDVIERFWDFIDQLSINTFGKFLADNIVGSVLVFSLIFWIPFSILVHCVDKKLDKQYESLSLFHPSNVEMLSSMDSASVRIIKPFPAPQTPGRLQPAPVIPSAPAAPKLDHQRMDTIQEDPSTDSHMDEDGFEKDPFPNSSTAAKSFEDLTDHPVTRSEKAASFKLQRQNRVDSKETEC
NR2E3 ag-2: activates human NR2E3 receptor. Q9Y5X4. CHO-S Gal4-NCOR/VP16-NR2E3 two-hybrid, luciferase. inhibition of corepressor binding, % at 3.98 µM. 0.35% of 360,000 active;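 active = inhibition above the mean of all tested compounds plus 3 SD, cut at about 70% in these data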;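 note: 0% = DMSO with NR2E3 transfected cells and 100% = cells lacking NR2E3 construct; higher means lower luciferase signal from less NR2E3 corepressor binding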
ADAM10 confirm: confirmation of inhibitors of human ADAM10; shares compounds with ADAM10 inh; ADAM10 QFRET peptide cleavage, EDANS fluorescence; inhibition, % at 6.95 µM; 1% of 2,100 active;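 active = inhibition above about 20% chosen separately for each screening run, limit read from the data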;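 note: 0% = DMSO wells and 100% = marimastat wells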
ADAM17 ctr: counter-screen for ADAM10 exosite inhibitors: inhibitors of human ADAM17. shares compounds with ADAM10 inh. 0.5% of 2,100 active. inhibition, % at 6.95 µM. AID 743214. ADAM17 QFRET peptide cleavage, EDANS fluorescence;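 active = mean triplicate inhibition above the solvent-only control wells' mean plus 3 SD, cut at about 12% in these data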;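 note: 0% = DMSO wells and 100% = marimastat wells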
The depositor's hits bear a star; i = inactive; . = no result shown.

SMILES | GASC-1 inh | NR2E3 ag-1 | ADAM10 inh | KLK7 zymogen act | ADAM17 inh | NR2E3 ag-2 | ADAM10 confirm | ADAM17 ctr
CCOc1ccc(NC(=O)c2ccc(CN3CCc4ccccc4C3)cc2)cc1 | 4 | 6 | 20* | 0 | 8 | -34 | 11 | 5
C=C[C@@H]1c2ccccc2N(S(=O)(=O)c2ccc(C)cc2)[C@H](c2ccc(OC(C)=O)cc2)C1(C#N)C#N | -1 | 6 | 23* | 0 | 6 | -30 | 3 | 2
COc1cccc(C(=O)NC23CC4CC(CC(C4)C2)C3)c1 | -10 | 2 | -2 | 0 | -1 | -33 | . | .
Clc1cc(Cl)cc(CNC2CCC23CCC(c2ccccc2)CC3)c1 (stereo not drawn) | . | . | 0 | . | -1 | . | . | .
COc1ccc2nc(SC(C)C(=O)NC3CCCC3)[nH]c2c1 (stereo not drawn) | . | . | -5 | 0 | -5 | -38 | . | .
CCOc1ccccc1OC(=O)c1cc2ccccc2oc1=O | 0 | -3 | -14 | 3 | -6 | -12 | . | .
O=C(O)Cn1nnnc1SCC(=O)Nc1ccc(F)cc1F | -9 | 4 | 6 | 0 | -2 | 7 | . | .
Cc1cccc([C@@H]2[C@@H]3C(=O)N(Cc4ccccc4)C(=O)[C@@H]3[C@]3(Cc4ccccc4)C(=O)N(c4ccc(C(F)(F)F)cc4)C(=O)N23)c1 | 12 | 2 | 20* | -2 | 8 | -18 | 13 | 7
N#Cc1ccccc1COC(=O)c1cc(S(=O)(=O)N2CCOCC2)ccc1F | . | . | -11 | 1 | -5 | -26 | . | .
CC(C)(C)C1CCc2onc(C(=O)NCc3ccc(F)cc3)c2C1 (stereo not drawn) | 1 | 3 | 21* | 0 | 4 | -13 | 4 | 1
COCCCNC(=O)Cn1cc2c(n1)CCC(C)C2 (stereo not drawn) | -13 | 2 | 87* | 0 | 0 | 2 | -1 | 0
COc1ccc2c(c1)OC[C@H]1[C@H]2N2C(=O)CN(Cc3ccc(C)cc3)C(=O)[C@@]2(C)[C@H]1c1ccccc1 | -5 | 0 | 20* | -1 | 2 | -36 | 6 | 2
CCc1c2c3n4c1CCC[C@@H]4C[C@@H]3O[Si](C(C)C)(C(C)C)OC(C)C2=O (stereo partly drawn) | . | . | -37 | . | -12 | . | . | .
COc1ccc(-n2c(=S)[nH]c3cc(C(=O)Nc4ccccc4OC)ccc3c2=O)cc1 | 6 | -8 | 0 | 1 | 0 | . | . | .
COc1cc2c(cc1OC)CN(c1nc(-c3cccnc3)nc3ccccc13)CC2 | -8 | 1 | -2 | 0 | 0 | -28 | . | .
COCCCNC(=O)Cn1cc2c(n1)CCCCC2 | 9 | 3 | -5 | 0 | 0 | 1 | . | .
O=C(NC(Cc1ccccc1)C(=O)NCCc1ccccn1)c1ccccc1 (stereo not drawn) | -13 | -2 | 6 | -1 | 1 | -8 | . | .
C/C(CC(=O)Nc1ccc([N+](=O)[O-])cc1)=N/NC(=O)C1CC12CCC2 (stereo not drawn) | -4 | 5 | 20* | 0 | 8 | -17 | 2 | 0
Cc1nn(CCC(=O)NNC(=O)Nc2ccccc2)c(C)c1[N+](=O)[O-] | . | . | -3 | 0 | 1 | . | . | .
CC(C)(C)OC(=O)CNC(=O)c1[nH]cnc1C(=O)N[C@@H](CCCCNC(=O)OC(C)(C)C)C(=O)OC(C)(C)C | -2 | 1 | 23* | 1 | 1 | -23 | 0 | 0
COc1ccc(S[C@]2(C(=O)N(C)C)CC(=O)N(C(=O)Nc3ccc(C)c(Cl)c3)[C@@H]2c2ccc(OC)cc2)cc1 | . | . | 1 | 0 | 4 | . | . | .
C=CCC[C@H](Cc1ccc(F)cc1)C(=O)OC[C@H](Cc1c[nH]c2ccccc12)NC(=O)[C@H](CC=C)CC(=O)N[C@H](CO)Cc1ccccc1 | . | . | 21* | 0 | 6 | -1 | 9 | 3
Cc1noc(C)c1S(=O)(=O)N(CC(=O)NC1CCCC1)c1ccc(C(C)C)cc1 | 11 | 0 | -6 | -1 | 1 | -11 | . | .
O=C(Cn1nc(C(F)F)cc1C(F)F)NNC(=S)Nc1ccc([N+](=O)[O-])cc1 | 3 | 3 | 21* | 0 | 5 | -15 | 3 | 2
COC1=CC(=O)OC(c2cccc(Cl)c2)C1 (stereo not drawn) | . | . | -14 | 0 | -5 | . | . | .
SMILES | GASC-1 inh | NR2E3 ag-1 | ADAM10 inh | KLK7 zymogen act | ADAM17 inh | NR2E3 ag-2 | ADAM10 confirm | ADAM17 ctr
Cc1cccn2c(=O)c3cc(C(N)=S)c(=N)n(CCCN4CCOCC4)c3nc12 | 4 | 1 | i | 10 | -296 | -4 | . | .
Cc1cccc(NC(=O)c2nc[nH]c2C(=O)N[C@@H](CCCCNC(=O)OC(C)(C)C)C(=O)OC(C)(C)C)c1 | -5 | 0 | 33* | -2 | 12* | -2 | 11 | 3
CC(C)n1c(=O)c2ccccc2n1S(C)(=O)=O | . | . | -4 | 0 | 1 | -1 | . | .
Cc1ccc(NS(=O)(=O)c2ccc(OCC(=O)Nc3cccc([N+](=O)[O-])c3)c(C)c2)cc1 | 3 | 0 | 23* | 0 | 3 | 2 | 7 | 3
CC(CC(=O)O)CC(=O)Nc1cc([N+](=O)[O-])ccc1O (stereo not drawn) | 0 | -2 | 20* | 0 | 1 | -10 | 4 | 1
O=C(NO)c1ccc(C(=O)N(C2CCCCC2)C2CCCCC2)cc1 | -50 | 1 | 30* | 1 | 4 | -21 | 22* | 2
O=C(NCCc1c[nH]c2ccccc12)OCc1cn(Cc2ccc(C(F)(F)F)cc2)nn1 | . | . | 8 | 0 | 3 | . | . | .
Cc1ccccc1N=Nc1ccc(O)c2ncccc12 | 13 | 0 | 6 | 0 | 0 | 6 | . | .
Cn1c2ccccc2c(=O)c2c(=O)n(Cc3ccco3)c(-c3ccc(C(C)(C)C)cc3)nc21 | 4 | 4 | . | . | . | . | . | .
COC(=O)C1=C(C)N(Cc2ccc(C(F)(F)F)cc2)C(=NCc2ccccc2)NC1c1ccc(Cl)cc1 (stereo not drawn) | . | . | 1 | 0 | 3 | . | . | .
CCN(CC(=O)Nc1cccc(C#N)c1)CC(=O)Nc1cccc(OC)c1 | 8 | 2 | 4 | -1 | -1 | -22 | . | .
COc1ccccc1C(=O)Nc1nc2cc3c(cc2s1)OCO3 | 0 | 1 | -22 | -3 | -7 | -107 | . | .
CC(C)CNc1ncnc2c1ncn2[C@H]1CN(Cc2ccc3c(c2)OCO3)C[C@@H](CO)O1 | . | . | -8 | 0 | -2 | 2 | . | .
COC(=O)[C@]12C[C@H](CC(=O)NCc3ccccc3)C(=O)N(Cc3cccc4ccccc34)C1=C[C@H](C(C)C)O[C@@H]2C1CC1 | . | . | 23* | 0 | 8 | . | 10 | 3
O=C(NNC(=O)c1sc2ccccc2c1Cl)Nc1ccc(Cl)cc1 | 8 | -1 | 20* | 0 | 5 | -16 | 0 | 0
C[C@@]12C(=O)N(CCc3c[nH]c4ccccc34)CC(=O)N1[C@H]1c3ccccc3OC[C@@H]1[C@@H]2c1ccccc1 | 12 | 1 | 22* | 0 | 8 | -54 | 5 | 2
